Test results published in PubChem BioAssay.
Calls of active or inactive are those of the source.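 Rule for the calls, unless noted: active = NADPH fluorescence slope more negative than the mean of all samples by about 3 SD, 99.7% confidence; inactive = the rest.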

Experiments:
[1] = inhibitors of TNFa-induced NFkB p65 translocation, primary screen, imaging, HUVEC, MLSMR starter and 10KST1 sets (AID 438;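 active = inhibition above 20% together with a positive visual image hit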;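 note: compound added about 3h40 before a 20 min TNFalpha stimulation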;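 for inhibition: signal is the nuclear over cytoplasmic p65 intensity ratio per well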); conditions: HUVEC TNFa-induced p65 nuclear translocation; cell count: measured here: nuclei count (cytotoxicity indicator), at 2.08 µM; inhibition: at 2 µM, stronger effect = higher value, 0% TNFa-plus-vehicle, 100% no-TNFa wells
[2] = inhibitors of E-selectin induction by TNFa, primary screen, imaging, HUVEC, immunofluorescence, MLSMR starter and 10KST1 sets (AID 487;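 active = visually confirmed hit in the image check and inhibition above 20%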;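 for inhibition: signal is fraction of cell area covered by stained E-selectin grains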;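 for nuclei count: 100% = median nuclei count of all wells on the same plate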); conditions: HUVEC TNFalpha-induced E-selectin immunofluorescence imaging, at 2 µM; inhibition: stronger effect = higher value; nuclei count: measured here: cell number, toxicity
[3] = DUSP6 inhibitors restoring Erk phosphorylation by chemical complementation, primary imaging in DUSP6-transfected HeLa (AID 609;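 active = compounds giving at least 50% inhibition in the cell-based MKP-3 phosphatase rescue imaging test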;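 for inhibition: phospho-Erk level distribution per well compared with pooled transfected vehicle control wells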); conditions: HeLa MKP-3 transfected, phospho-Erk imaging KS statistic, at 10 µM, cells stimulated with TPA for 15 min
[4] = molecular target: Dual specificity protein phosphatase 6 (Homo sapiens) (UniProt Q16828); experiment: as above; conditions: HeLa MKP-3 transfected, phospho-Erk imaging KS statistic; at 10 µM; stronger effect = higher value; cells stimulated with TPA for 15 min
[5] = molecular target: Voltage-gated potassium channel subunit beta-2 (Rattus norvegicus) (UniProt P62483); experiment: KvBeta enzyme negative modulators, primary screen, biochemical, NADPH fluorescence (AID 622;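 active = fluorescence slope higher than the sample average by over 3 SD, cut at about -0.22 in these data, passing the limit was not always enough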;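 note: slope of raw intensity against log time taken from 70 to 1610 s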); conditions: recombinant KvBeta, 4-cyanobenzaldehyde reduction, at 10 µM, stronger effect = higher value
[6] = molecular target: Voltage-gated potassium channel subunit beta-2 (Rattus norvegicus) (UniProt P62483); experiment: KvBeta positive modulators, primary screen, biochemical, NADPH fluorescence (AID 623); conditions: Recombinant KvBeta, NADPH fluorescence decrease slope, 10 min; at 10 µM; stronger effect = lower value;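 note: fluorescence intensity change per second fitted from 20 to 320 s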
[7] = molecular target: Muscarinic acetylcholine receptor M4 (Homo sapiens) (UniProt P08173); experiment: compounds altering M4/GIRK thallium flux, either direction, primary screen, M4 allosteric agonist project, cell-based, HEK293 M4/GIRK, BTC-AM (AID 625;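 active = fluorescence slope after compound addition differing from the mean of all tested samples at 99.7% confidence, mostly higher but some lower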;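 note: thallium influx through GIRK channels coupled to M4 in HEK293 cells with BTC-AM dye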); conditions: at 10 µM, actives lie on both sides
Outline: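 Material – HEK293 cells with M4 receptor and GIRK channels · Buffer or medium – pH 7.3 thallium assay buffer · Doses – one dose, 10 µM final · Timing – cells overnight at 37 °C, BTC-AM loading 1 h, reads 2 min total · Measured by – kinetic fluorescence with BTC-AM dye · Controls – carbachol and DMSO controls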

[8] = inhibitors of larval lipid processing in zebrafish, primary screen, whole organism, PED6 fluorescence, gall bladder and intestine (AID 686;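 active = a full or partial loss of lipid-probe fluorescence in the fish gall bladder, intestine or both, judged by eye; inactive = no fluorescence loss, or compound toxic to the fish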;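 note: larvae 5 to 7 days old with five fish per well; signal comes from phospholipase A2 cleavage of quenched PED6 carried via bile; overnight exposure to compound and PED6 before scoring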); conditions: Zebrafish larvae PED6 lipid processing, fluorescence scoring; screened at 20 µM (by protocol)
Outline: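 system = live zebrafish larvae aged 5-7 days, whole organism | probe or stimulus = ingested quenched lipid PED6 at 100 nM | doses = 20 µM single dose | timing = overnight exposure | detection = fluorescence microscopy with visual scoring of gall bladder and intestine | read-out = visual per-well fluorescence inhibition score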

[9] = inhibitors of Chlamydomonas gravitaxis, primary screen, whole organism, Chlamydomonas reinhardtii, WT vs cilia-less mutant, absorbance, 96-well (AID 463189;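 active = inhibition at or above 50% relative to wild type and mutant plate controls; inactive = inhibition below 50%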;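 note: 0% = wild type cc124 cells in DMSO and 100% = ciliumless bld1 mutant cells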); conditions: OD600 absorbance, 2 days, at 10 µM, stronger effect = higher value
[10] = measured here: cell density z-score
[11] = measured here: nuclear c-Myc green intensity z-score
[12] = measured here: nuclear pErk red intensity z-score, stronger effect = higher value

Chain of Voltage-gated potassium channel subunit beta-2 (Rattus norvegicus) (P62483 whole entry, looked up): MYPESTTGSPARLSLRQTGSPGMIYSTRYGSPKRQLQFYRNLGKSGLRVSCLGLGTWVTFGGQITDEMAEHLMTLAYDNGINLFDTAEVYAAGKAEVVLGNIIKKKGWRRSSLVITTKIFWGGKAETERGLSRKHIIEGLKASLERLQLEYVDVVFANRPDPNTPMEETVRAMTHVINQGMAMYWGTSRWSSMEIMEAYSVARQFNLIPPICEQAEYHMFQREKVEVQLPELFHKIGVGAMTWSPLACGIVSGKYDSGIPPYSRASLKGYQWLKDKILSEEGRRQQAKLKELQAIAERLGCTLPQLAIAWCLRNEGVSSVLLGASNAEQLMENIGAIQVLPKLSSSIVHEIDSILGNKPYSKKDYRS
Chain of Muscarinic acetylcholine receptor M4 (Homo sapiens) (P08173 whole entry, looked up): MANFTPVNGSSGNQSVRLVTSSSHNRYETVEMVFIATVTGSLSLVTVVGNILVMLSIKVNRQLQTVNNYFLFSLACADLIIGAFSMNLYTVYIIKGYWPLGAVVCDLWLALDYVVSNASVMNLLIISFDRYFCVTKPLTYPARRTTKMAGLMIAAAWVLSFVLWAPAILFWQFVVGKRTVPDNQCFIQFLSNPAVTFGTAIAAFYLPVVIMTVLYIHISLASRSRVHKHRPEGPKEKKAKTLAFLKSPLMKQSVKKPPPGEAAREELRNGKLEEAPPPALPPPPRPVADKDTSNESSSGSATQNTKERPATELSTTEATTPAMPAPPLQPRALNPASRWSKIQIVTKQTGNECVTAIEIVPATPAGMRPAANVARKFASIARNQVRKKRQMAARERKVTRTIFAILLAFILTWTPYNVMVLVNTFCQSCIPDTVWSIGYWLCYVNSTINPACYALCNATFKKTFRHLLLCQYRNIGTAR
Chain of Dual specificity protein phosphatase 6 (Homo sapiens) (Q16828 whole entry, looked up): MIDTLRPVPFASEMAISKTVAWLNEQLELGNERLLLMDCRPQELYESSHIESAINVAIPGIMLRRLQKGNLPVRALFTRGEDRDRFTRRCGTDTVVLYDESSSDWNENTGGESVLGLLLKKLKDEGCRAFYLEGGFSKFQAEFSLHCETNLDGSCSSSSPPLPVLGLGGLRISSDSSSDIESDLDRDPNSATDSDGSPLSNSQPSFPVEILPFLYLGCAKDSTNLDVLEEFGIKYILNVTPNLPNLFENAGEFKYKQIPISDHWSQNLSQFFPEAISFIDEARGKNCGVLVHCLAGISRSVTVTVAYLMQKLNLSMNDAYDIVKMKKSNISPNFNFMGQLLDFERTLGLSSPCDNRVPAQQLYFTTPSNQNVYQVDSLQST

Compound	cell count [1]	inhibition [1]	inhibition [2]	nuclei count [2] [%]	z-score [3, 10]	z-score [3, 11]	z-score [3, 12]	inhibition [4]	fluorescence slope [5]	NADPH fluorescence slope [6]	fluorescence slope [7]	outcome [8]	inhibition [9]
COc1cc(C2C(C(C)=O)=C(O)C(=O)N2c2ccc(Br)cn2)ccc1O (stereo unspecified)	406	-8.5% (inactive)	-148% (inactive)	180	-0.216	-0.848	0.128	-2.59% (inactive)	-0.446 (inactive)	-0.000114 (inactive)	0.00394 (inactive)	inactive	23.7% (inactive)
CCC(=O)Nc1nc(C)c(Oc2ccccc2)c(=O)[nH]1	696	-5.5% (inactive)	34.5% (inactive)	151	-0.359	-0.286	0.522	-9.53% (inactive)	-0.412 (inactive)	-4.2e-05 (inactive)	0.00483 (inactive)	inactive	2.71% (inactive)
O=C1C(=O)N(Cc2cccnc2)C(c2ccccn2)/C1=C(/O)c1ccc(F)cc1 (stereo unspecified)	327	-1.1% (inactive)	-58.9% (inactive)	98	1.24	1.4	-0.331	-0.624% (inactive)	-0.462 (inactive)	-3.7e-05 (inactive)	0.00549 (inactive)	inactive	-9.85% (inactive)
COCCNc1ncnc2c1cnn2-c1ccc(Cl)cc1	534	-25.3% (inactive)	11.8% (inactive)	184	1.76	-0.928	-0.638	23.4% (inactive)	-0.429 (inactive)	-5.8e-05 (inactive)	0.00652 (inactive)	inactive	6.55% (inactive)
Cc1ccc(N2C(=O)CC(Cn3nc(C)cc3C)C2=O)cc1 (stereo unspecified)	471	-3.4% (inactive)	5.8% (inactive)	98.6	0.966	-0.538	-0.159	11.9% (inactive)	-0.387 (inactive)	-2e-06 (inactive)	0.00565 (inactive)	inactive	25.4% (inactive)
COC(=O)C(NC(C)=O)(Nc1ccc(Br)cn1)C(F)(F)F (stereo unspecified)	555	1.7% (inactive)	54.1% (inactive)	88.1	-1.18	0.658	0.74	-4.59% (inactive)	-0.471 (inactive)	3.7e-06 (inactive)	0.00445 (inactive)	inactive	4.13% (inactive)
Cc1sc(-n2c(C)cc(/C=N/n3cnnc3)c2C)c(C#N)c1C	408	1.9% (inactive)	29.3% (inactive)	85.2	-1.21	-0.424	0.842	3.56% (inactive)	-0.546 (inactive)	-9.2e-05 (inactive)	0.00473 (inactive)	inactive	14% (inactive)
Cn1c(NCc2cccnc2)nc2c1c(=O)n(Cc1ccccc1F)c(=O)n2C	696	3% (inactive)	-201% (inactive)	167	0.699	-0.869	1.16	11.9% (inactive)	-0.51 (inactive)	-6e-05 (inactive)	0.00566 (inactive)	inactive	18.1% (inactive)
CCCCc1nc(N2CCOCC2)c(C#N)c2c1CCCC2	559	-11.7% (inactive)	-89.9% (inactive)	141	0.356	0.825	0.364	-15.1% (inactive)	-0.449 (inactive)	-0.000117 (inactive)	0.00395 (inactive)	inactive	11.9% (inactive)
CCSc1nnc(NC(=O)NCC(F)(F)F)s1	580	-4.9% (inactive)	31.5% (inactive)	96.4	1.02	-0.999	-0.913	9.07% (inactive)	-0.469 (inactive)	-3.9e-05 (inactive)	0.00649 (inactive)	inactive	-11.4% (inactive)
CCNc1sc(C(=O)c2cccs2)c(N)c1C#N	583	0.3% (inactive)	-26.4% (inactive)	114	0.394	-0.752	0.076	10.9% (inactive)	-0.442 (inactive)	-4.6e-05 (inactive)	0.00473 (inactive)	inactive	24.6% (inactive)
CCOC(=O)C1CCN(c2nc3ccccc3nc2C(C#N)C(=O)OC(C)COC)CC1 (stereo unspecified)	633	-11.6% (inactive)	-4.7% (inactive)	160	0.378	-0.378	-0.33	-5.81% (inactive)	-0.488 (inactive)	-8.1e-05 (inactive)	0.00472 (inactive)	inactive	6.91% (inactive)
